Results as given in paper PMC10809365 (ACS Omega, 2024).
pIC50: −log10 of the molar value. Entries after “also recorded” stand apart in the source; their conditions may differ. One block for each molecule: values may come before it.

How the values were obtained:
[1] = molecular target: T1, AbDapE (Acinetobacter baumannii, UniProt A3M8H2); experiment: DapE ninhydrin enzyme inhibition assay, AbDapE; type: biochemical; conditions: for Inhibition of AbDapE (in words): tested at 100 μM
Summary of the method: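 Purified His-tag-cleaved AbDapE at 8 nM final in 50 mM HEPES pH 7.5, 30 °C. Test compound (DMSO, 5% final) is preincubated with enzyme for 10 min before 2 mM N6-methyl-L,L-SDAP. After 10 min, heat to 100 °C for 1 min, chill, add 2% ninhydrin, 80 °C for 15 min, then read A570.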

[2] = molecular target: T2, HiDapE (Haemophilus influenzae, UniProt P44514); experiment: Thermal shift assay, HiDapE; type: binding; conditions: for Tm1 HiDapE / Tm2 HiDapE: 200 nM HiDapE + 10× dye
T2 sequence (P44514 1-377): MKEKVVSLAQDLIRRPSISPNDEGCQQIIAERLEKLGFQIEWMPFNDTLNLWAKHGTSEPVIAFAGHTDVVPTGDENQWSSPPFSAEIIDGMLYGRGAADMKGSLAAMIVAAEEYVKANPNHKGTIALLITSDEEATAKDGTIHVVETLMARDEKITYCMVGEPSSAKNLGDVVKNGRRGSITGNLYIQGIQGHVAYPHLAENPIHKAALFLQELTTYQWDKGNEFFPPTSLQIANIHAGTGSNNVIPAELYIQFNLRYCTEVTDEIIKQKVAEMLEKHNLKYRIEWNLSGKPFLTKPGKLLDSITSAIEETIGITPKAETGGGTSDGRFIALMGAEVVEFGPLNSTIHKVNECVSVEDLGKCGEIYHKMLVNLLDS

[3] = molecular target: T1, AbDapE; experiment: Thermal shift assay, AbDapE native; type: binding; conditions: for Tm1 AbDapE / Tm2 AbDapE: 16 μM AbDapE + 10× dye
Summary of the method: (§1)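 SYPRO Orange thermal melt at 10× dye in 50 mM HEPES pH 7.5, 10 µL triplicates. Protein is 16 µM for native AbDapE and 6 µM for SeMet AbDapE, with DMSO kept below 5%. Tm comes from the negative first derivative of the melting curves, further differentiated to the third derivative. Ki is calculated from Tm plotted against log[test compound] using a derived van't Hoff equation.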

[4] = molecular target: AbDapE-SeMet (Acinetobacter baumannii, UniProt A3M8H2); experiment: Thermal shift assay, AbDapE-SeMet; type: binding; conditions: 6 μM AbDapE-SeMet + 10× dye
AbDapE-SeMet, sequence (A3M8H2 whole entry): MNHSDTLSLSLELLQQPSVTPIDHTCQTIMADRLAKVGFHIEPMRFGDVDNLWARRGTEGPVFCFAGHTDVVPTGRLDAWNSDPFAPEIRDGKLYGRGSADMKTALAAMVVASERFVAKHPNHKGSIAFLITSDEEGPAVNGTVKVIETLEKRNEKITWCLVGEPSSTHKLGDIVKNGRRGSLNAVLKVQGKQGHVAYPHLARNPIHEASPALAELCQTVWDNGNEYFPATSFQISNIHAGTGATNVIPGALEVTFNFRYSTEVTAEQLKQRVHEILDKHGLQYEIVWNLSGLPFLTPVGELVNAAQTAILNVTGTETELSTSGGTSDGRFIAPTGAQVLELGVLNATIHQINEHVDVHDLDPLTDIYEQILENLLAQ
Summary of the method: as §1

[5] = system: DapE; conditions: DapE from E. faecium and E. coli studied; cited from earlier work

T1 sequence (A3M8H2 whole entry): as above

- pIC50 ([1]; AbDapE IC50, ninhydrin assay, 8 nM enzyme, 2 mM N^6-methyl-L,L-SDAP): 5.92
- Mode of inhibition of AbDapE ([1]; kinetic assays, modified ninhydrin assay): competitive inhibitors
- Tm1 HiDapE ([2]; 0.005 μM captopril): 51.5 ± 0.1 °C
- Tm2 HiDapE ([2]; 0.005 μM captopril): 78.2 ± 0.1 °C
- Tm1 HiDapE ([2]; 0.05 μM captopril): 50.2 ± 0.6 °C
- Tm2 HiDapE ([2]; 0.05 μM captopril): 78.6 ± 0.1 °C
- Tm1 HiDapE ([2]; 0.1 μM captopril): 50.0 ± 0.8 °C
- Tm2 HiDapE ([2]; 0.1 μM captopril): 78.1 ± 0.1 °C
- Tm1 HiDapE ([2]; 0.5 μM captopril): 50.5 ± 0.1 °C
- Tm2 HiDapE ([2]; 0.5 μM captopril): 78.3 ± 0.1 °C
- Tm1 HiDapE ([2]; 0.8 μM captopril): 50.3 ± 0.5 °C
- Tm2 HiDapE ([2]; 0.8 μM captopril): 77.9 ± 0.1 °C
- Tm1 HiDapE ([2]; 1 μM captopril): 51.2 ± 0.2 °C
- Tm2 HiDapE ([2]; 1 μM captopril): 77.8 ± 0.1 °C
- Tm1 HiDapE ([2]; 3 μM captopril): 52.2 ± 0.1 °C
- Tm2 HiDapE ([2]; 3 μM captopril): 78.0 ± 0.1 °C
- Tm1 HiDapE ([2]; 5 μM captopril): 53.2 ± 0.2 °C
- Tm2 HiDapE ([2]; 5 μM captopril): 77.8 ± 0.1 °C
- Tm1 HiDapE ([2]; 10 μM captopril): 52.9 ± 0.6 °C
- Tm2 HiDapE ([2]; 10 μM captopril): 77.9 ± 0.1 °C
- Effect on stability (Tm) of HiDapE, in words ([2]; thermal shift assays): stabilize HiDapE
- Tm1 AbDapE ([3]; 0.005 μM captopril): 41.9 ± 0.1 °C
- Tm2 AbDapE ([3]; 0.005 μM captopril): 62.9 ± 0.1 °C
- Tm1 AbDapE ([3]; 0.05 μM captopril): 41.9 ± 0.2 °C
- Tm2 AbDapE ([3]; 0.05 μM captopril): 63.3 ± 0.7 °C
- Tm1 AbDapE ([3]; 0.1 μM captopril): 41.9 ± 0.1 °C
- Tm2 AbDapE ([3]; 0.1 μM captopril): 62.6 ± 0.3 °C
- Tm1 AbDapE ([3]; 0.5 μM captopril): 41.9 ± 0.2 °C
- Tm2 AbDapE ([3]; 0.5 μM captopril): 63.1 ± 0.4 °C
- Tm1 AbDapE ([3]; 0.8 μM captopril): 41.9 ± 0.1 °C
- Tm2 AbDapE ([3]; 0.8 μM captopril): 62.3 ± 0.1 °C
- Tm1 AbDapE ([3]; 1 μM captopril): 41.7 ± 0.1 °C
- Tm2 AbDapE ([3]; 1 μM captopril): 63.4 ± 1.0 °C
- Tm1 AbDapE ([3]; 3 μM captopril): 41.7 ± 0.2 °C
- Tm2 AbDapE ([3]; 3 μM captopril): 65.1 ± 0.3 °C
- Tm1 AbDapE ([3]; 5 μM captopril): 41.4 ± 0.1 °C
- Tm2 AbDapE ([3]; 5 μM captopril): 64.1 ± 0.2 °C
- Tm1 AbDapE ([3]; 10 μM captopril): 41.1 ± 0.1 °C
- Tm2 AbDapE ([3]; 10 μM captopril): 66.6 ± 0.2 °C
- Tm1 AbDapE ([3]; 15 μM captopril): 42.0 ± 0.1 °C
- Tm2 AbDapE ([3]; 15 μM captopril): 65.5 ± 0.4 °C
- Effect on stability of AbDapE, in words ([3]; thermal shift assays): increases the stability
- Tm AbDapE-SeMet ([4]; 0.005 μM captopril): 65.3 ± 0.2 °C
- Tm AbDapE-SeMet ([4]; 0.05 μM captopril): 65.5 ± 0.1 °C
- Tm AbDapE-SeMet ([4]; 0.1 μM captopril): 65.3 ± 0.2 °C
- Tm AbDapE-SeMet ([4]; 0.5 μM captopril): 65.1 ± 0.1 °C
- Tm AbDapE-SeMet ([4]; 0.8 μM captopril): 66.1 ± 0.1 °C
- Tm AbDapE-SeMet ([4]; 1 μM captopril): 65.7 ± 0.1 °C
- Tm AbDapE-SeMet ([4]; 3 μM captopril): 66.4 ± 0.3 °C
- Tm AbDapE-SeMet ([4]; 5 μM captopril): 67.2 ± 0.2 °C
- Tm AbDapE-SeMet ([4]; 10 μM captopril): 68.5 ± 0.1 °C
SMILES: C[C@H](CS)C(=O)N1CCC[C@H]1C(=O)O [Captopril]

SMILES: CCN(CC)C(=S)SSC(=S)N(CC)CC [disulfiram]
- Effect on Tm values of DapE, in words [5]: lowering of the Tm values

- Inhibition of AbDapE (in words) [1]: did not inhibit AbDapE significantly
SMILES: CC(=O)N1CCc2cc(Cl)c(S(=O)(=O)NCCC(C)C)cc21 [1-acetyl-5-chloro-N-isopentylindoline-6-sulfonamide]
- Inhibition of AbDapE (in words) ([1]; listed as indoline sulfonamide): not significantly inhibited; also recorded: did not measurably inhibit
